Results from ChEMBL document CHEMBL1123570, “Potent vasopressin antagonists modified at the carboxy-terminal tripeptide tail” (J Med Chem, 1987).
Bridge positions count the residues as written; N and C are the ends. Square brackets hold non-standard residues; d marks the D form. Peptide text beside a SMILES is read from it. Mpa = O=C(O)CCS

Target: Vasopressin V2 receptor (Sus scrofa) (UniProt P32307)
Experiment: Affinity towards vasopressin receptor in porcine renal medullary membrane using [3H]LVP
Assay type: cell membranes
Settings: Renal medulla
In short: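 Pig kidney medullary membrane preparation; displacement of [³H]LVP binding. IC50 taken as the ligand concentration giving 50% inhibition of binding; Kbind calculated by the competitive-inhibition equation Kbind = IC50/(1 + L/KD), with KD the dissociation constant of [³H]LVP.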

Vasopressin V2 receptor (Sus scrofa), sequence (P32307 whole entry): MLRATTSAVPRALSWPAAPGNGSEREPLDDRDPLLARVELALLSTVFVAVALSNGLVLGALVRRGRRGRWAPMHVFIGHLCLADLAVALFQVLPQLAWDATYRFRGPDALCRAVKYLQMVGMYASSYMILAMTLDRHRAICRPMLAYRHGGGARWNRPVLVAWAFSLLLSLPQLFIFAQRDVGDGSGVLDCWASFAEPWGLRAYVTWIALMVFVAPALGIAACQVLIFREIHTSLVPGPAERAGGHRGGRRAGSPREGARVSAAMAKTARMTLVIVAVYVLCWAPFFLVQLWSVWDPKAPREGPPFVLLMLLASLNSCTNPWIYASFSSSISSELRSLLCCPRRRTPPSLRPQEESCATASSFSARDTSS

CC(C)[C@@H]1NC(=O)[C@H](Cc2ccccc2)NC(=O)[C@H](Cc2ccc(O)cc2)NC(=O)CCSSC[C@@H](C(=O)N[C@@H](CCCN=C(N)N)C(=O)N[C@@H](CCCN=C(N)N)C(N)=O)NC(=O)[C@H](CC(N)=O)NC1=O ([Mpa]YFVNCRR-NH2; disulfide 1-6)
K bind: > 1000 nM
